The target in experiment [1] is T1, Mu-type opioid receptor (Rattus norvegicus, UniProt P33535). Briefly: Concentration required for inhibition of [3H]DAMGO binding to Opioid receptor mu 1 in rat brain membranes. Type of experiment: cell membranes. The essentials: (§1)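 Rat brain minus cerebellum, homogenised in 0.32 M sucrose and spun. The membrane pellet was preincubated 1 h at room temperature in Tris pH 7.5/NaCl to strip endogenous opioids. Filtration, scintillation counting.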

Experiment [2] concerns the target T1, Mu-type opioid receptor. Briefly: Binding affinity towards Opioid receptor mu 1. The essentials:
as §1

T1 sequence (P33535 whole entry): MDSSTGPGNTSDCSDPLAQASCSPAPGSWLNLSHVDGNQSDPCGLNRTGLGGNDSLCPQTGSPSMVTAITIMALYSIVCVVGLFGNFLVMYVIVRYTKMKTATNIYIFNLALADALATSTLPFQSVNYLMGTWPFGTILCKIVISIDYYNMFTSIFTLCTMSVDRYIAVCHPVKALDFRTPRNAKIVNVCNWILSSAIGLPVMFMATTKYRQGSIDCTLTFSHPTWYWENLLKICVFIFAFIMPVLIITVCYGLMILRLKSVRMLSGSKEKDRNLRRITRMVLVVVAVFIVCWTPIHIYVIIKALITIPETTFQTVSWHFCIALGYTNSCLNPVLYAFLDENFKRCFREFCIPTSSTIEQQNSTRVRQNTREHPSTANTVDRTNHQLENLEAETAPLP

Consider `NC(=O)[C@H](Cc1ccccc1)NC(=O)[C@H](Cc1c[nH]c2ccccc12)NC(=O)C[C@@H]1CCCN1C(=O)[C@@H](N)Cc1ccc(O)cc1`, for which the IC50 at Mu-type opioid receptor [1] stood at 72 nM. At Mu-type opioid receptor [2], affinity was put at a Ki of 10.4 nM.
For `NC(=O)[C@H](Cc1ccccc1)NC(=O)CC(NC(=O)[C@@H]1CCCN1C(=O)C(N)Cc1ccc(O)cc1)c1c[nH]c2ccccc12` (single isomer, unassigned), the Ki on Mu-type opioid receptor [2] is > 1000 nM.
`NC(=O)[C@H](Cc1ccccc1)NC(=O)[C@H](Cc1c[nH]c2ccccc12)NC(=O)[C@@H]1CCCN1C(=O)CC(N)c1ccc(O)cc1` (stereo partly drawn): the Ki on Mu-type opioid receptor [2] was > 1000 nM.
Take `NC(=O)[C@H](Cc1ccccc1)NC(=O)[C@H](Cc1c[nH]c2ccccc12)NC(=O)C[C@H]1CCCN1C(=O)[C@@H](N)Cc1ccc(O)cc1`: on Mu-type opioid receptor [1], the IC50 was 1.8 nM. At Mu-type opioid receptor [2], this molecule showed a Ki of 0.33 nM.
For `NC(=O)CC(NC(=O)[C@H](Cc1c[nH]c2ccccc12)NC(=O)[C@@H]1CCCN1C(=O)[C@@H](N)Cc1ccc(O)cc1)c1ccccc1` (stereo partly drawn), the IC50 at Mu-type opioid receptor [1] was 680 nM. For the same molecule, at Mu-type opioid receptor [2], the Ki amounted to 908 nM.

Values taken from ChEMBL document CHEMBL1133148 (Bioorg Med Chem Lett, 2000).
